Source: ChEMBL document CHEMBL1136911, “6,7-Dihydro-5H-pyrrolo[1,2-a] imidazoles as potent and selective alpha1A adrenoceptor partial agonists” (Bioorg Med Chem Lett, 2009)

Columns and labels:
[1] = molecular target: T1, Alpha-1A adrenergic receptor (Homo sapiens, UniProt P35348); assay: Agonist activity at human adrenergic alpha1A receptor expressed in CHO cells assessed as calcium mobilization by FLIPR; assay type: functional, cell-based
T1 sequence (P35348 whole entry): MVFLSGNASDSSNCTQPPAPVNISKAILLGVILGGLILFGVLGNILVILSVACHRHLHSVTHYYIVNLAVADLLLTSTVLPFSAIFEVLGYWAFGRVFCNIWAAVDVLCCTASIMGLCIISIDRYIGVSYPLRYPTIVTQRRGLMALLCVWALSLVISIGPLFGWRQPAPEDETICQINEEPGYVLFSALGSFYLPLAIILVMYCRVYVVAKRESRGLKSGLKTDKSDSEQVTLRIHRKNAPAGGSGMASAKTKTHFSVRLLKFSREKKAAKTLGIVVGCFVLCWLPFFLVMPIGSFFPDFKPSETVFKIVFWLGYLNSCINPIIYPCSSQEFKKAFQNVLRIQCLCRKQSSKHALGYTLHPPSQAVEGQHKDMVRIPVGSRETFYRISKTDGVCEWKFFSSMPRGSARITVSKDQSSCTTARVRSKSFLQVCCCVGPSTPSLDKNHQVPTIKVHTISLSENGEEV

CYP1A2 = molecular target: T2, CYP1A2 (Homo sapiens, UniProt P05177); assay: Inhibition of CYP1A2 at 3 uM; assay type: ADME
T2 sequence (P05177 whole entry): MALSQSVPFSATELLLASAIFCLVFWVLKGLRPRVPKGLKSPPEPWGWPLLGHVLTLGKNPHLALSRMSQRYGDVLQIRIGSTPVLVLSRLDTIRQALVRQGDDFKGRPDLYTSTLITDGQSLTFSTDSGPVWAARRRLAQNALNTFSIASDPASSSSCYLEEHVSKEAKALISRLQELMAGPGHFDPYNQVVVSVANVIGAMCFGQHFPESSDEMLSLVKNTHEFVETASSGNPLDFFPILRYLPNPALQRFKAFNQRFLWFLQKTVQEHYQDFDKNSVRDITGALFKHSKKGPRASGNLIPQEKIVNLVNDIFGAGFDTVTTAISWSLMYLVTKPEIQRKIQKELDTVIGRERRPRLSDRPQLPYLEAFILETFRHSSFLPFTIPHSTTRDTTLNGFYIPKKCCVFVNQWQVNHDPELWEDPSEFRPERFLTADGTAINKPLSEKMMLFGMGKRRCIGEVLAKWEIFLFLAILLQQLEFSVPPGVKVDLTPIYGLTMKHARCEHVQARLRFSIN

[2] = molecular target: T3, Alpha-1B adrenergic receptor (Homo sapiens, UniProt P35368); assay: Agonist activity at human adrenergic Alpha-1B receptor expressed in CHO cells assessed as calcium mobilization by FLIPR; assay type: functional, cell-based
T3 sequence (P35368 whole entry): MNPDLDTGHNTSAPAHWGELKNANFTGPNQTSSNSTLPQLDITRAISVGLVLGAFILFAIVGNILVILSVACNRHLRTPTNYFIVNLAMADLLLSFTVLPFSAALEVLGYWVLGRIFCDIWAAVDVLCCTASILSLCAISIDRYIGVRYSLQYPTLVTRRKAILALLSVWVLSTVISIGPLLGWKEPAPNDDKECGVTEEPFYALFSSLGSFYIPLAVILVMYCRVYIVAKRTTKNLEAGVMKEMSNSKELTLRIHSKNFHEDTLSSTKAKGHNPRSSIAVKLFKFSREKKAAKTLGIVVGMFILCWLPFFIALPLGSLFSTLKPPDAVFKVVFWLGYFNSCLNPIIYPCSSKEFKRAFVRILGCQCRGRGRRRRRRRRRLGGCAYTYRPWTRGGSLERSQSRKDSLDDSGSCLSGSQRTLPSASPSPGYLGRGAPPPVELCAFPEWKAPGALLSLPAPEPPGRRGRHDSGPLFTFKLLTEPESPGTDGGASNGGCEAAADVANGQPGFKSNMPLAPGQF
How it was run: (§1)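 Human alpha1B (clone 11) or alpha1D (clone 23) receptor stably expressed in Chinese hamster ovary cells; receptor activation read as Gq-coupled calcium mobilisation with a calcium-sensitive fluorescent dye on FLIPR. Eleven-point concentration-response curves; Emax given as percent of the response to 10 µM phenylephrine. Values are geometric means of at least two experiments.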

CYP2D6 = CYP2D6 (Homo sapiens, UniProt P10635); assay: Inhibition of CYP2D6 at 3 uM; assay type: ADME
[3] = Lipophilicity, log D at pH 7.4; conditions: buffer
[4] = Intrinsic clearance in human liver microsomes; assay type: ADME, Microsome
[5] = molecular target: T4, Alpha-1D adrenergic receptor (Homo sapiens, UniProt P25100); assay: Agonist activity at human adrenergic Alpha-1D receptor expressed in CHO cells assessed as calcium mobilization by FLIPR; assay type: functional, cell-based; how it was run: as §1
T4 sequence (P25100 whole entry): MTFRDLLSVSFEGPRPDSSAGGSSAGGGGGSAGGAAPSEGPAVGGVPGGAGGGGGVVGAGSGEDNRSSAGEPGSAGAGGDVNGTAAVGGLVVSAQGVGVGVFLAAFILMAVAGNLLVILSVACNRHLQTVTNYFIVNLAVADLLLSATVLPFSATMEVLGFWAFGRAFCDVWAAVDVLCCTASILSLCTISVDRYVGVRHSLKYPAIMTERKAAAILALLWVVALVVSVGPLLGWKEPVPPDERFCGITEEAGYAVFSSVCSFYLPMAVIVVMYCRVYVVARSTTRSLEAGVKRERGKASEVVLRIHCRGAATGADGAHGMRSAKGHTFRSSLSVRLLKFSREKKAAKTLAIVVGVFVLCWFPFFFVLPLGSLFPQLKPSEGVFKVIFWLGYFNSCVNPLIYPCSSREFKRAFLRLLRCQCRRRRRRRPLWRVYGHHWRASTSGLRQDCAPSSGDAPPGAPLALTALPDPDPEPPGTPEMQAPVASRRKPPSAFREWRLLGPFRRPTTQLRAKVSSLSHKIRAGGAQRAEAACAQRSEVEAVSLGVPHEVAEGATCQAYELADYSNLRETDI

CYP2C9 = CYP2C9 (Homo sapiens, UniProt P11712); assay: Inhibition of CYP2C9 at 3 uM; assay type: ADME
[6] = molecular target: T5, Alpha-2A adrenergic receptor (Homo sapiens, UniProt P08913); assay: Inhibition of adrenergic alpha2A receptor
T5 sequence (P08913 whole entry): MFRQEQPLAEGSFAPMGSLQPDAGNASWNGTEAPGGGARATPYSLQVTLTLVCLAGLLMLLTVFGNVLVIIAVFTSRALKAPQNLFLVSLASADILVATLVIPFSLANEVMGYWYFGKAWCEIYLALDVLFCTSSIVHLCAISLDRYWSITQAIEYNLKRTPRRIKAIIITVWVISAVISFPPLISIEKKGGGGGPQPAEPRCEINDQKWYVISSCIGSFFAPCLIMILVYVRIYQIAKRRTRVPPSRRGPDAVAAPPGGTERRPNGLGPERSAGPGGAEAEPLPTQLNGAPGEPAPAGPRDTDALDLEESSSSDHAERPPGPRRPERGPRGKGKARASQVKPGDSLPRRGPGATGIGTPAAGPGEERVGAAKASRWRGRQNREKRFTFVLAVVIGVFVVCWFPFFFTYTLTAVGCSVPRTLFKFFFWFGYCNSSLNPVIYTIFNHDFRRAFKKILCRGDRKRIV

[7] = molecular target: Voltage-gated inwardly rectifying potassium channel KCNH2 (Homo sapiens, UniProt Q12809); assay: Inhibition of human ERG up to 22 uM
[8] = Apparent permeability from basolateral to apical side of MDCK cells expressing MDR1; assay type: ADME, cell-based, Canis lupus familiaris; conditions: dog, MDCK-MDR1
How it was run: (§2)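 MDCK cells expressing P-glycoprotein (mdr-1); transcellular flux measured at 10 µM substrate in the apical-to-basolateral and basolateral-to-apical directions, reported as Papp ×10^-6 cm s^-1.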

CYP3A4 = CYP3A4 (Homo sapiens, UniProt P08684); assay: Inhibition of CYP3A4 at 3 uM; assay type: ADME
[9] = Apparent permeability from apical to basolateral side of MDCK cells expressing MDR1; assay type: ADME, cell-based, Canis lupus familiaris; conditions: dog, MDCK-MDR1; how it was run: as §2

Chain of CYP2D6 (P10635 whole entry): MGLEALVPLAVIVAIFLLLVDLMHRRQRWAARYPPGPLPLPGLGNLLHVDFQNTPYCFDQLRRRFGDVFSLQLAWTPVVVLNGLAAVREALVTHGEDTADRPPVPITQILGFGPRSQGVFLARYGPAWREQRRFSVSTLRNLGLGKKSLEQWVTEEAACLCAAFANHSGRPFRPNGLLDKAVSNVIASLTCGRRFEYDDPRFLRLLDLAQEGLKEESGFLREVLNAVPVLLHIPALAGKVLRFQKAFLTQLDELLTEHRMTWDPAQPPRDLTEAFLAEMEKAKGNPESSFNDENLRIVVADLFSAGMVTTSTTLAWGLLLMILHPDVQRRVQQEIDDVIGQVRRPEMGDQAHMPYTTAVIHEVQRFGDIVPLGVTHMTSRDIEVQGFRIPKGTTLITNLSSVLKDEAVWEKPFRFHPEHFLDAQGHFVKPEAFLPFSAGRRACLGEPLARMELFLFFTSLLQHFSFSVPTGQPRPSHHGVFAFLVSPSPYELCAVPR
Chain of Voltage-gated inwardly rectifying potassium channel KCNH2 (Q12809 whole entry): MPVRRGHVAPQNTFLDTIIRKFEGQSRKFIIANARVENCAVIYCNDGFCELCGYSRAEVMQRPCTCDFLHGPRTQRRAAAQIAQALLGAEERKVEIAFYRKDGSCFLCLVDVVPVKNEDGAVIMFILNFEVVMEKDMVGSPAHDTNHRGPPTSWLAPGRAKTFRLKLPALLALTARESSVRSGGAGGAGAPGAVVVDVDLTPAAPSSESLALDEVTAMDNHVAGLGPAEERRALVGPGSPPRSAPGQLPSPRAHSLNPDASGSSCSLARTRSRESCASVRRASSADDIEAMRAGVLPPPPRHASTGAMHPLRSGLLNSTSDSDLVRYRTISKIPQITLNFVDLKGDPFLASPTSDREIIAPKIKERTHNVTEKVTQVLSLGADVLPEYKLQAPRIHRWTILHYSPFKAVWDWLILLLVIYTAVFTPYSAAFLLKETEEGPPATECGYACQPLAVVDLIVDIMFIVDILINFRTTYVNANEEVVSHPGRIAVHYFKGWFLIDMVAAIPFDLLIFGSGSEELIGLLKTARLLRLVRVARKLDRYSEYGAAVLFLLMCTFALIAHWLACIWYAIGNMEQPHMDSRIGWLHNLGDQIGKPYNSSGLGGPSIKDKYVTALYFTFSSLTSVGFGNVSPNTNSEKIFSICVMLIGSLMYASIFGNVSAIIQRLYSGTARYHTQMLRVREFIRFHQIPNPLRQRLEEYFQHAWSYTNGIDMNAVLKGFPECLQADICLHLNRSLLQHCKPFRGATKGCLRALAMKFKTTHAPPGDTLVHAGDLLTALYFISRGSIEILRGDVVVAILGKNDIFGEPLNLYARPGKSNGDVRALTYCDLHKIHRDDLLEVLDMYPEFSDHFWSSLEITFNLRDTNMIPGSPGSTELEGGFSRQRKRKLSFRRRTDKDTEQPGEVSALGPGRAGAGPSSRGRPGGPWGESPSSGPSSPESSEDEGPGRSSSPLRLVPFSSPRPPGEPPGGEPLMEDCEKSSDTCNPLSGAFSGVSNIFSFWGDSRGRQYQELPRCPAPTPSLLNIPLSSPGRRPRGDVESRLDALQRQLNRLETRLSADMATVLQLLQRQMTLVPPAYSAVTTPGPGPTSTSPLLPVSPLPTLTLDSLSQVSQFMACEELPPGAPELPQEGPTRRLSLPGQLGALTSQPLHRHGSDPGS
Chain of CYP2C9 (P11712 whole entry): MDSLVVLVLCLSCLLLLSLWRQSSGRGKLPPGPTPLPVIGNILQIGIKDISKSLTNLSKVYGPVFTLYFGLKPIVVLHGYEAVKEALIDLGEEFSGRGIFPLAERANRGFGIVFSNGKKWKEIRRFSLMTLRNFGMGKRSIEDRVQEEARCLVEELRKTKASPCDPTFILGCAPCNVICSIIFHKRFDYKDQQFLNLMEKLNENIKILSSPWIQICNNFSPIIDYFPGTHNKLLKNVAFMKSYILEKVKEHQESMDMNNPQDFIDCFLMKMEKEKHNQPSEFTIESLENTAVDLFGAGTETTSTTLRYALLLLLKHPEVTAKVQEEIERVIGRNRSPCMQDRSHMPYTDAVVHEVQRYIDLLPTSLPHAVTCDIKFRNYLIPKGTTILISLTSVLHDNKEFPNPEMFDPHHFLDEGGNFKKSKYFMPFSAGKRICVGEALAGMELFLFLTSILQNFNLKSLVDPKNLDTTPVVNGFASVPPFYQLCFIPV
Chain of CYP3A4 (P08684 whole entry): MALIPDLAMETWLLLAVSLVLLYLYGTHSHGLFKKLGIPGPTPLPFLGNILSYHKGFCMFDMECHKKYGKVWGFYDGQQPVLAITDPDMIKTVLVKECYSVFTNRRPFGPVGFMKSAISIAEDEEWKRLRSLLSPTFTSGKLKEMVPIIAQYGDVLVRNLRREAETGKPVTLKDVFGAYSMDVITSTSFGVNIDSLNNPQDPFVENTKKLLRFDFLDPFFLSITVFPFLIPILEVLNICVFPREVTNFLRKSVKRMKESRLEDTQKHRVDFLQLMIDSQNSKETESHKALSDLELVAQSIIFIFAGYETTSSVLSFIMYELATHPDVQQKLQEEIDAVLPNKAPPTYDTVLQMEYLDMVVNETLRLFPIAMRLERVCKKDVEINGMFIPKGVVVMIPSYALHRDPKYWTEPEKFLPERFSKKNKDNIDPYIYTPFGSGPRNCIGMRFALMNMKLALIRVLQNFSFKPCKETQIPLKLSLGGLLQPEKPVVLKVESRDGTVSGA

EC50 [1]: 0.001 µM | inhibition at 3 µM (CYP1A2): < 10% | EC50 [2]: > 10 µM | inhibition at 3 µM (CYP2D6): < 10% | logD [3]: 1.3 | microsomal CLint [4]: < 8 µL/min/mg | EC50 [5]: > 2.6 µM | inhibition at 3 µM (CYP2C9): < 10% | Ki [6]: > 2.78 µM | Papp B→A [8]: 39 ×10⁻⁶ cm/s | inhibition at 3 µM (CYP3A4): < 10% | Papp A→B [9]: 34 ×10⁻⁶ cm/s
SMILES: Fc1ccc(-c2cncnc2)c(C2Cc3nccn3C2)c1 (stereo not drawn)
inhibition (INH) [7]: Not Active
